Molecules are shown by their SMILES. The source made the active and inactive calls.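 Rule for the calls: active = compounds whose fitted caspase activation midpoint falls no more than tenfold above the top tested dose; inconclusive = flat fit with activity between 30 and 70 percent, or failed fit; inactive = the rest.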

This assay has as its system MEF Flag-A1-IRES-BIM, caspase-Glo luminescence, 3 h. Description: Caspase-Glo signal, Flag-A1-IRES-BIM MEF cells – cell-based, alternate construct, luminescence, A1 (Bcl2A1) inhibitor project, dose response (AID 449757). The method, boiled down:
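Assay system: mouse embryonic fibroblasts primed via Flag-A1-IRES-BIM expression construct; quantity: 2500 cells per well, seeded one day before compound; medium: RPMI-1640 growth medium with 10% FBS; doses: 100 nL compound added per well by pin transfer; timing: 3-h compound at 37 °C, 30-min cooling, 1-h reagent at RT; measured by: CaspaseGlo luminescence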
In the case of `CC1=NNC(=O)/C1=C\c1cn(-c2ccccc2)nc1-c1ccccc1`, the AC50 – broadly, the concentration at which the activity in the assay is half-maximal – is 10.4 µM.
Turning to `O=C(NC1CCCC1)c1cccc2c1C(=O)c1ccc(/C=C/c3ccccc3)cc1S2(=O)=O`, the AC50 was 7.48 µM.
Regarding `Cc1ccc(C)c(S(=O)(=O)NCC(=O)Nc2sc3c(c2C(N)=O)CCC(C)C3)c1` (configuration not stated), the AC50 is > 35 µM (inactive).
With `Cc1cccc(C)c1NC(=O)CSc1nc(C)c(CC(=O)c2ccc(Br)cc2)c(C)c1C#N` the figure was 28.8 µM; with `CC1=NNC(=O)/C1=C\c1cn(-c2ccccc2)nc1-c1cccs1`, 14.2 µM; with `COC(=O)[C@@]1(C)CC[C@]2(C)CC[C@@]3(C)C(=CC(=O)C4[C@@]5(C)CC[C@H](O)C(C)(C)[C@@H]5CC[C@]43C)[C@H]2C1` (some centres not stated), > 35 µM (inactive).
As to `CC(C)N=c1scc(-c2ccco2)n1/N=C/c1ccc(O)c(O)c1`, the AC50 is > 35 µM (inactive).
Consider `O=C(COc1ccc(/C=N/NC(=O)c2cc3ccccc3o2)cc1Br)Nc1ccccc1`, for which the AC50 is 25.3 µM.
Take `Cc1ccc(C=C2C(Cl)=C(Cl)C(Cl)=C2Cl)cc1`: the AC50 is 4.67 µM.
Turning to `CC(C)c1cccc(-c2ccc3c(c2)S(=O)(=O)c2cccc(C(=O)NC4CCCC4)c2C3=O)c1`, the AC50 was > 35 µM (inactive).
As to `CCOC(=O)COc1ccccc1/C=C\[N+](=O)[O-]`, the half-maximal activity concentration (AC50) is 10.5 µM.
For the compound `COc1cc2cnc(-c3ccccc3)c(-c3cccc(C(F)(F)F)c3)c2cc1OC`, the AC50 was > 35 µM (inactive).
Consider `COc1ccc(OC)c(NC(=O)c2cc(-c3cc(C)ccc3O)n[nH]2)c1`, for which the AC50 was > 35 µM (inactive).
As for `CN1C2CCC1/C(=C/c1ccccn1)C(=O)/C2=C\c1ccccn1`, the AC50 is > 35 µM (inactive).
For the compound `O=C(NCc1ccccc1Cl)c1cccc2c1C(=O)c1ccc(-c3ccc(OC(F)(F)F)cc3)cc1S2(=O)=O`, the AC50 was > 35 µM (inactive).
For `COc1ccc(-c2c(C#N)c(N)nc(Sc3ccc(Cl)cc3)c2C#N)cc1` the value was > 35 µM (inactive); for `COc1ccc(C2CC(c3c(O)cc(C)oc3=O)=NCCS2)c(OC)c1` (configuration not stated), > 35 µM (inactive).
For the compound `CCOC(=O)c1ccc(-c2ccc(/C=N/NC(=O)CN(c3cccc(C)c3)S(C)(=O)=O)o2)cc1`, the AC50 was 36.2 µM.
For `Cc1ccc(-c2nc(NC(=O)c3nn(C)cc3[N+](=O)[O-])sc2C)cc1` the value was 6.7 µM; for `COc1cc(/C=C(/C#N)c2nc3ccccc3[nH]2)ccc1OCC(=O)Nc1ccccc1C(C)C`, 16.1 µM; for `CCOc1ccc2nc(NCCNC(=O)Nc3cccc(C)c3)c(C#N)cc2c1`, 33.9 µM.
For `COc1ccc(-c2ccc3c(c2)S(=O)(=O)c2cccc(C(=O)NC[C@@H]4CCCO4)c2C3=O)cc1OC` the value was > 35 µM (inactive); for `CCc1ccc2nc(N(CCCN(C)C)C(=O)c3ccc(S(=O)(=O)N4CCc5ccccc5C4)cc3)sc2c1`, > 35 µM (inactive); for `CCOC(=O)/C=c1\s/c(=C\c2ccc(C(=O)OC)cc2)c(=O)n1CC(=O)Nc1ccccc1`, > 35 µM (inactive).
With `CCS(=O)(=O)c1ncc(Cl)c(C(=O)Nc2ccc(S(=O)(=O)N3CCC(C)CC3)cc2)n1` the figure was > 35 µM (inactive); with `O=C(NC1CCCCC1)C(c1ccc(F)cc1)N(CCc1ccccc1)C(=O)CN1C(=O)c2ccccc2S1(=O)=O` (configuration not stated), 7.6 µM; with `Clc1ccccc1CN(Cc1ccccc1)c1ncnc2nc[nH]c12`, > 35 µM (inactive).
As for `Cc1cc(NC(=O)CSc2nc3cc(Cl)ccc3c(=O)n2Cc2ccco2)no1`, the AC50 is > 35 µM (inactive).
Turning to `CCc1ccc(Nc2n[n+](-c3ccccc3)c(/C=C/c3ccccc3)s2)cc1`, the AC50 is 10.3 µM.
In the case of `CCOC(=O)c1sc(NC(=O)CSc2nc(C)cc(C)c2C#N)c(C#N)c1C`, the AC50 was > 35 µM (inactive).
Regarding `COc1ccccc1-c1cc(C(F)(F)F)nc(S(=O)(=O)CCCC(=O)NC(C)C)n1`, the AC50 was 8.84 µM.
Take `COc1ccc2[nH]c3c(=O)n(/N=C/[C@H]4C(C)C=C(C)CC4C)c(=O)[nH]c3c2c1` (some centres not stated): the AC50 is 11 µM.
In the case of `CCc1nn(-c2cc(Oc3cccc4ccccc34)nc(-c3ccccc3)n2)c(N)c1C#N`, the AC50 was > 35 µM (inactive).
As to `O=C(N=Nc1c(O)[nH]c2ccc([N+](=O)[O-])cc12)c1cc(-c2ccccc2Cl)nc2ccccc12`, the AC50 is > 35 µM (inactive).
For the compound `COc1ccc(OC[C@@H](O)CNC(=O)c2cccc3c2C(=O)c2ccc(-c4ccc(F)cc4OCc4ccccc4)cc2S3(=O)=O)cc1`, the AC50 was > 35 µM (inactive).
On to `O=C(Nc1ccc2oc(-c3ccccc3F)nc2c1)c1ccccc1F`, for which the AC50 is > 35 µM (inactive).
On to `Cc1ccc(NC(=O)c2cc(N3C(=O)C=CC3=O)ccc2N2CCOCC2)cc1Cl`, for which the AC50 was 15.8 µM.
`CCOC(=O)C1=C(c2ccccc2)O/C(=C(/C#N)C(F)(F)F)S1`: the AC50 was > 35 µM (inactive).
Take `N#CC(C#N)=C1C=CC=CN1/C(=C\c1ccccc1Cl)C(=O)c1ccccc1`: the AC50 was 3.43 µM.
`O=C(COc1ccc(/C=N/NC(=O)c2cc3ccccc3o2)cc1Cl)Nc1ccccc1`: the AC50 was 9.15 µM.
In the case of `Nc1c(C(=O)Nc2ccc(S(=O)(=O)N3CCCC3)cc2)sc2nc3ccc(OC(F)(F)F)cc3cc12`, the AC50 is 23.3 µM.
With `CCOc1ccc(N2C(=O)/C(=C\c3ccc(O)c(OC)c3)S(=O)(=O)C2c2cccc([N+](=O)[O-])c2)cc1` (configuration not stated) the figure was > 35 µM (inactive); with `O=C(Oc1cccc(/C=N/Nc2nc(Nc3ccccc3)nc(N3CCOCC3)n2)c1)c1ccco1`, > 35 µM (inactive); with `CCOC(=O)/C(=C\c1ccc([N+](=O)[O-])cc1)C(=O)c1cc(C(C)=O)c(Nc2ccccc2)s1`, 1.81 µM.
With `CCC(Sc1nc2cc3c(cc2c(=O)n1Cc1ccco1)OCO3)C(=O)Nc1cccc(OC)c1` (configuration not stated) the figure was > 35 µM (inactive).
For the compound `CC1CCc2c(sc3nc(C(C)(C)C)nc(N4CCN(C(=O)CCl)CC4)c23)C1` (configuration not stated), the concentration at half-maximal activity (AC50) was 10.2 µM.
Take `O=C(Nc1ccc([N+](=O)[O-])cc1)C(Cc1ccccc1)N1C(=O)c2cccc3cccc(c23)C1=O` (configuration not stated): the AC50 was > 35 µM (inactive).
Consider `COc1ccc2c(-c3cc4ccc(OCc5ccc(F)cc5)cc4oc3=O)cc(=O)oc2c1`, for which the AC50 is 21.1 µM.
Take `O=C(NCc1ccccc1Br)c1cccc2c1C(=O)c1ccc(-c3ccc(OC(F)(F)F)cc3)cc1S2(=O)=O`: the AC50 was > 35 µM (inactive).
On to `O=C(CCl)N=c1sccn1Cc1ccccc1Cl`, for which the AC50 was > 35 µM (inactive).
With `Cc1ccc(C#N)c(SCC(=O)Nc2nccs2)n1`, the AC50 is > 35 µM (inactive).
With `Cc1ccc(N(Cc2cc(=O)[nH]c3ccccc23)C(=O)CCl)cc1`, the AC50 was > 35 µM (inactive).
With `Cc1ccc(NC(=S)NC(NC(=O)Cc2cccc3ccccc23)C(Cl)(Cl)Cl)cc1` (configuration not stated) the figure was 20.2 µM.
Take `O=C(Nc1ccc(Cl)cc1Cl)c1cccc(N2C(=O)C=CC2=O)c1`: the AC50 was 19.1 µM.
Consider `O=C1/C(=C/c2ccc(N3CCOCC3)o2)SC(=Nc2ccccc2)N1CCc1c[nH]c2ccccc12`, for which the AC50 was > 35 µM (inactive).
Consider `COC(=O)c1ccc2c(c1)C(C)(C)C(/C=C/c1ccccc1O)=[N+]2C`, for which the AC50 is 11.3 µM.
Take `CC(=O)[C@]1(O)Cc2c(O)c3c(c(O)c2[C@@H](O[C@H]2C[C@H](N)[C@H](O)[C@H](C)O2)C1)C(=O)c1ccccc1C3=O`: the AC50 was > 35 µM (inactive).

(Values after PubChem BioAssay AID449757 (Broad Institute, 2010).)
